Measurements: ChEMBL document CHEMBL1122166, “Beta-adrenergic blocking agents. 22. 1-Phenoxy-3-[[(substituted-amido) alkyl]amino]-2-propanols” (J Med Chem, 1982)

Columns and labels:
[1] = biological target: T1, Adrenergic receptor beta (Homo sapiens) (UniProt P08588+P07550+P13945); assay: In vivo beta adrenergic receptor blocking potency was determined by inhibition of tachycardia produced by isoproterenol (0.2 mg/kg iv) in cat preparation; format: functional, organism-based
In short: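 Test agent infused over 30 min at three to five dose levels. Challenge was a submaximal isoproterenol dose (0.2 μg/kg iv). Mean log values were taken from two or three tests, with standard errors of the means.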

[2] = biological target: T1, Adrenergic receptor beta (Homo sapiens); assay: In vivo beta adrenergic receptor blocking potency was determined by inhibition of depressor response produced by isoproterenol (0.2 mg/kg iv) in cat preparation; format: functional, organism-based
In short: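 Test agent infused over 30 min at three to five dose levels against a submaximal isoproterenol challenge (0.2 μg/kg iv). The percent blockade of the isoproterenol vasodepressor response was estimated at the dose level derived from the tachycardia inhibition estimate.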

[3] = biological target: T1, Adrenergic receptor beta (Homo sapiens); assay: In vivo beta adrenergic receptor blocking potency was determined by inhibition of tachycardia produced by isoproterenol (0.2 µg/kg iv) in cat preparation; conditions: Felis catus; target entry is the homologue from another species
[4] = Felis catus; target entry is the homologue from another species; in the assay text read “0.2 µg/kg iv” for “0.2 mg/kg iv”
[5] = Felis catus; in the assay text read “0.2 µg/kg iv” for “0.2 mg/kg iv”; target entry is the homologue from another species

| SMILES | ED50 [1, 4] [mg/kg] | inhibition [2, 4] [%] | ED50 [1, 5] [mg/kg] | inhibition [2, 5] [%] | ED50 [3] [mg/kg] |
| --- | --- | --- | --- | --- | --- |
| C=CCOc1ccccc1OCC(O)CNC(C)CNC(=O)Cc1ccccc1 (stereo unspecified) | 0.019 | 30 | – | – | – |
| CCCCNC(=O)NCCNCC(O)COc1ccccc1C#N (stereo unspecified) | – | – | 0.304 | 0 | – |
| CC(=O)NCCNCC(O)COc1ccccc1 (stereo unspecified) | – | – | 0.015 | 7 | – |
| CN(C)c1ccccc1C(=O)NCCNCC(O)COc1ccccc1 (stereo unspecified) | 0.465 | – | – | 0 | – |
| O=C(Cc1ccc(Cl)cc1)NCCNCC(O)COc1ccccc1 (stereo unspecified) | – | 8 | 0.017 | – | – |
| CC(C)C(=O)NCC(C)(C)NCC(O)COc1ccccc1 (stereo unspecified) | 0.003 | 0 | – | – | – |
| CC(C)C(=O)NCCNCC(O)COc1ccccc1[N+](=O)[O-] (stereo unspecified) | 0.006 | 5 | – | – | – |
| CC(CNC(=O)Cc1ccccc1)NCC(O)COc1ccccc1 (stereo unspecified) | – | 0 | 0.003 | – | – |
| N#Cc1ccccc1OCC(O)CNCCNC(=O)Nc1ccccc1[N+](=O)[O-] (stereo unspecified) | – | – | 0.097 | 11 | – |
| CC(=O)NCCCCCCNCC(O)COc1ccccc1 (stereo unspecified) | 0.044 | 16 | – | – | – |
| CC(C)(CNC(=O)Cc1ccccc1)NCC(O)COc1ccccc1 (stereo unspecified) | – | 0 | 0.011 | – | – |
| O=C(NCCNCC(O)COc1ccccc1)c1ccc(O)c(O)c1 (stereo unspecified) | 0.014 | 0 | – | – | – |
| COCC(=O)NCCNCC(O)COc1ccccc1 (stereo unspecified) | – | – | 0.016 | 0 | – |
| O=C(Cc1ccccc1)NCCNCC(O)COc1ccccc1 (stereo unspecified) | – | – | 0.029 | 0 | – |
| O=C(NCCNCC(O)COc1ccccc1)c1ccccc1Cl (stereo unspecified) | – | – | 0.161 | 0 | – |
| O=C(NCCNCC(O)COc1ccccc1)c1cc(O)ccc1O (stereo unspecified) | – | – | 0.616 | 0 | – |
| O=C(NCCNCC(O)COc1ccccc1)C1CC1 (stereo unspecified) | 0.022 | – | – | 0 | – |
| O=C(NCCNCC(O)COc1ccccc1Cl)Nc1ccccc1 (stereo unspecified) | 0.037 | – | – | 4 | – |
| N#Cc1ccccc1OCC(O)CNCCNC(N)=O (stereo unspecified) | – | 21 | 0.06 | – | – |
| O=C(NCCNCC(O)COc1ccccc1[N+](=O)[O-])Nc1ccccc1 (stereo unspecified) | – | – | 0.052 | 14 | – |
| CCNC(=O)NCCNCC(O)COc1ccccc1 (stereo unspecified) | 0.024 | 0 | – | – | – |
| CC(CNC(=O)Cc1ccccc1)NCC(O)COc1ccccc1C#N (stereo unspecified) | – | – | 0.004 | 10 | – |

| SMILES | ED50 [1, 4] [mg/kg] | inhibition [2, 4] [%] | ED50 [1, 5] [mg/kg] | inhibition [2, 5] [%] | ED50 [3] [mg/kg] |
| --- | --- | --- | --- | --- | --- |
| CC(C)NC(=O)NCCNCC(O)COc1ccccc1C#N (stereo unspecified) | 0.168 | 0 | – | – | – |
| CS(=O)(=O)NCCNCC(O)COc1ccccc1 (stereo unspecified) | – | – | 0.039 | 0 | – |
| CC(C)(OC(=O)NCCNCC(O)COc1ccccc1)c1ccc(Cl)cc1 (stereo unspecified) | – | – | 0.078 | 25 | – |
| O=C(NCCNCC(O)COc1ccccc1)NC1CCCCC1 (stereo unspecified) | – | 6 | – | – | 0.282 |
| C=CCNC(=O)NCCNCC(O)COc1ccccc1 (stereo unspecified) | 0.024 | – | – | 5 | – |
| CNC(=O)NCCNCC(O)COc1ccccc1C#N (stereo unspecified) | – | – | 0.044 | 18 | – |
| Cc1c(N)cc(S(=O)(=O)NCCNCC(O)COc2ccccc2)cc1[N+](=O)[O-] (stereo unspecified) | – | – | – | 34 | 0.217 |
| CC(C)S(=O)(=O)NCCNCC(O)COc1ccccc1 (stereo unspecified) | – | 9 | 0.008 | – | – |
| NC(=O)NCCNCC(O)COc1ccccc1 (stereo unspecified) | – | – | 0.012 | 0 | – |
| CC(C)(C)C(=O)NCCNCC(O)COc1ccccc1[N+](=O)[O-] (stereo unspecified) | – | 25 | 0.011 | – | – |
| CCCCNC(=O)NCCNCC(O)COc1ccccc1 (stereo unspecified) | 0.022 | – | – | 8 | – |
| CCCCCC(=O)NCC(C)NCC(O)COc1ccccc1 (stereo unspecified) | – | – | 0.005 | 0 | – |
| C=CCOc1ccccc1OCC(O)CNCCNC(=O)Nc1ccccc1 (stereo unspecified) | 0.037 | 24 | – | – | – |
| CC(CNC(=O)Cc1ccccc1Cl)NCC(O)COc1ccccc1[N+](=O)[O-] (stereo unspecified) | 0.007 | – | – | 34 | – |
| CCCCCCCCC(=O)NCCNCC(O)COc1ccccc1 (stereo unspecified) | – | 3 | 0.84 | – | – |
| O=C(COc1ccccc1)NCCNCC(O)COc1ccccc1 (stereo unspecified) | – | 0 | 0.038 | – | – |
| O=C(NCCNCC(O)COc1ccccc1)C1CCCCC1 (stereo unspecified) | 0.02 | – | – | 0 | – |
| CCCCCC(=O)NCCNCC(O)COc1ccccc1 (stereo unspecified) | – | 0 | 0.159 | – | – |
| CC(C)NC(=O)NCCNCC(O)COc1ccccc1 (stereo unspecified) | – | 0 | 0.099 | – | – |
| CC(C)C(=O)NCCCNCC(O)COc1ccccc1 (stereo unspecified) | – | – | – | 0 | 0.21 |
| CC(CNC(=O)C(C)C)NCC(O)COc1ccccc1 (stereo unspecified) | – | 37 | 0.005 | – | – |
